Measured values published in ChEMBL document CHEMBL4270536, “Preparation, characterisation and biological evaluation of new N-phenyl amidobenzenesulfonates and N-phenyl ureidobenzenesulfonates inducing DNA double-strand breaks. Part 3. Modulation of ring A” (Eur J Med Chem, 2018).
Activity calls are given as the source filed them. The calls are words filed in the database; no cut-off is given here.

Experiments:
[1] = tested on: MCF7; assay: Antiproliferative activity against human MCF7 cells after 48 hrs by SRB assay; assay type: functional, cell-based; details: MCF7, 48 h
In short: (§1)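 Cells grown in DMEM with 5% FBS at 37 C; seeded per well at 2.5 x 10^3 (HT-1080), 4.0 x 10^3 (HT-29), 3.0 x 10^3 (M21) or 2.5 x 10^3 (MCF7). Drugs from 40 mM DMSO stock, serial dilutions, final 100 µM to 78 nM, DMSO <0.5%.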

[2] = tested on: M21; assay: Cell cycle arrest in human M21 cells assessed as accumulation at G2/M phase at 2 times IC50 after 24 hrs by DAPI staining based flow cytometry relative to control; assay type: functional
In short: (§2)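 Flow cytometry in M21 cells seeded in six-well plates, allowed 24 h, then exposed 24 h to drug (2- or 5-fold IC50); DMSO 0.5% control. Trypsinized, PBS-washed, fixed in ice-cold EtOH, stained with 2 mg/mL DAPI in PBS; sub-G1, G0/G1, S and G2/M fractions measured on LSR II cytometer.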

[3] = tested on: M21; assay: Cell cycle arrest in human M21 cells assessed as accumulation at G0/G1 phase at 2 times IC50 after 24 hrs by DAPI staining based flow cytometry relative to control; assay type: functional; in short: as §2
[4] = tested on: M21; assay: Induction of DNA damage in human M21 cells assessed as increase in gammaH2Ax level at 5 times IC50 after 24 hrs by immunofluorescence based epifluorescence microscopy
[5] = tested on: M21; assay: Cell cycle arrest in human M21 cells assessed as accumulation at S phase at 2 times IC50 after 24 hrs by DAPI staining based flow cytometry relative to control; assay type: functional; in short: as §2
[6] = tested on: HT-29; assay: Antiproliferative activity against human HT-29 cells after 48 hrs by SRB assay; assay type: functional, cell-based; details: HT-29, 48 h; in short: as §1
[7] = tested on: M21; assay: Antiproliferative activity against human M21 cells after 48 hrs by SRB assay; assay type: functional, cell-based; details: M21, 48 h; in short: as §1
[8] = tested on: HT-1080; assay: Antiproliferative activity against human HT1080 cells after 48 hrs by SRB assay; assay type: functional, cell-based; details: HT-1080, 48 h; in short: as §1
[9] = tested on: M21; assay: Cell cycle arrest in human M21 cells assessed as accumulation at sub-G1 phase at 2 times IC50 after 24 hrs by DAPI staining based flow cytometry relative to control; assay type: functional; in short: as §2
[10] = Alkylating activity at DNA (unknown origin) after 90 mins by colorimetric NBP assay relative to chlorambucil; assay type: functional
In short: (§3)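 NBP alkylation kinetics (Bardos colorimetric method): 400 nmol drug in 1 mL ethanol mixed with 1 mL NBP (10% v/v in 95% ethanol), 1 mL 50 mM acetate buffer pH 4.3 and 1 mL ethanol, kept on ice, then heated at 80 C in shaking water bath; stopped on ice 5 min after 0, 30, 60, 90 min. Rate constant from linear regression of absorbance curve; chlorambucil as positive control.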

[11] = Alkylating activity at DNA (unknown origin) after 90 mins by colorimetric NBP assay; assay type: functional; in short: as §3
[12] = tested on: M21; assay: Induction of DNA damage in human M21 cells assessed as increase in gammaH2Ax level at 5 times IC50 after 24 hrs by immunofluorescence based epifluorescence microscopy; assay type: functional, cell-based
In short: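 M21 cells (1 x 10^5) on fibronectin-coated (5 µg/mL, 1 h, 37 C) cover slides, 24 h attachment, then drug for 24 h; DMSO 0.25% in medium as control. Fixed with 3.7% formaldehyde, permeabilized with 0.1% saponin/3% BSA, mouse anti-H2AX pS139 (1:8000), DAPI nuclear stain; γH2AX foci imaged by epifluorescence microscopy.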

[13] = tested on: M21; assay: Cell cycle arrest in human M21 cells assessed as accumulation at sub-G1 phase at 2 times IC50 after 24 hrs by DAPI staining based flow cytometry relative to control
[14] = tested on: M21; assay: Cell cycle arrest in human M21 cells assessed as accumulation at S phase at 2 times IC50 after 24 hrs by DAPI staining based flow cytometry relative to control
[15] = tested on: M21; assay: Cell cycle arrest in human M21 cells assessed as accumulation at G2/M phase at 2 times IC50 after 24 hrs by DAPI staining based flow cytometry relative to control
[16] = tested on: M21; assay: Cell cycle arrest in human M21 cells assessed as accumulation at G0/G1 phase at 2 times IC50 after 24 hrs by DAPI staining based flow cytometry relative to control
[17] = tested on: M21; assay: Cell cycle arrest in human M21 cells assessed as accumulation at G0/G1 phase at 1.8 uM after 24 hrs by DAPI staining based flow cytometry relative to control; assay type: functional; in short: as §2
[18] = tested on: M21; assay: Cell cycle arrest in human M21 cells assessed as accumulation at G2/M phase at 1.8 uM after 24 hrs by DAPI staining based flow cytometry relative to control; assay type: functional; in short: as §2
[19] = tested on: M21; assay: Cell cycle arrest in human M21 cells assessed as accumulation at S phase at 1.8 uM after 24 hrs by DAPI staining based flow cytometry relative to control; assay type: functional; in short: as §2
[20] = tested on: M21; assay: Cell cycle arrest in human M21 cells assessed as accumulation at sub-G1 phase at 1.8 uM after 24 hrs by DAPI staining based flow cytometry relative to control; assay type: functional; in short: as §2

Structure (SMILES) | IC50 [1] [µM] | Activity [2] [%] | Activity [3] [%] | Activity [4] | Activity [5] [%] | IC50 [6] [µM] | IC50 [7] [µM] | IC50 [8] [µM] | Activity [9] [%] | fold change (FC) [10] | K [11] [×10⁻³ /s] | Activity [12] | Activity [13] [%] | Activity [14] [%] | Activity [15] [%] | Activity [16] [%] | Activity [17] [%] | Activity [18] [%] | Activity [19] [%] | Activity [20] [%]
CCCC(=O)Nc1ccc(S(=O)(=O)Oc2ccccc2C(C)C)cc1 | 6.6 | 15.5 | 40 | Active | 43.8 | 4.9 | 6.1 | 0.95 | 0.7 | 14 | 0.37 | – | – | – | – | – | – | – | – | –
CCC(=O)Nc1ccc(S(=O)(=O)Oc2ccccc2I)cc1 | 8.1 | 11.4 | 60.4 | Active | 28 | 11 | 11 | 7.2 | 0.2 | 11 | 0.49 | – | – | – | – | – | – | – | – | –
CCCC(=O)Nc1ccc(S(=O)(=O)Oc2ccccc2I)cc1 | 9.7 | 40.1 | 37 | Active | 22.8 | 11 | 9 | 2 | 0.1 | 60 | 0.088 | – | – | – | – | – | – | – | – | –
CC(C)c1ccccc1OS(=O)(=O)c1ccc(NC(=O)NCCCCl)cc1 | 7.4 | – | – | – | – | 6.9 | 9.3 | 2.7 | – | 160 | 0.033 | Active | 0.8 | 38.6 | 17.2 | 43.4 | – | – | – | –
CC(C)c1ccccc1OS(=O)(=O)c1ccc(NC(=O)CCCl)cc1 | 9 | 30.6 | 33.7 | Active | 35.6 | 16 | 14 | 6.5 | 0.1 | 220 | 0.024 | – | – | – | – | – | – | – | – | –
O=C(CCCl)Nc1ccc(S(=O)(=O)Oc2ccccc2I)cc1 | 8.9 | 37.4 | 27.5 | Active | 34.9 | 14 | 12 | 4.2 | 0.2 | 84 | 0.063 | – | – | – | – | – | – | – | – | –
O=C(NCCCCl)Nc1ccc(S(=O)(=O)Oc2ccccc2I)cc1 | 7.6 | – | – | – | – | 9.6 | 4.6 | 2.8 | – | 44 | 0.12 | Active | 0.1 | 32 | 13.5 | 54.4 | – | – | – | –
CC(C)c1ccccc1OS(=O)(=O)c1ccc(NC(=O)C(C)(C)C)cc1 | 6.5 | 16 | 36.7 | Active | 46.9 | 15 | 6.2 | 11 | 0.4 | 780 | 0.007 | – | – | – | – | – | – | – | – | –
CC[C@@]1(O)C(=O)OCc2c1cc1n(c2=O)Cc2cc3c(CN(C)C)c(O)ccc3nc2-1 [TOPOTECAN] | 0.2 | – | – | – | – | – | – | 0.5 | – | – | – | – | – | – | – | – | 45.2 | 22.8 | 31.9 | 0.1
CCNC(=O)Nc1ccc(S(=O)(=O)Oc2ccccc2C(C)C)cc1 | 10 | – | – | – | – | 1.1 | 4.7 | 0.25 | – | 14 | 0.37 | Active | 0.8 | 31.5 | 8.9 | 58.8 | – | – | – | –
CCCNC(=O)Nc1ccc(S(=O)(=O)Oc2ccccc2I)cc1 | 2.9 | – | – | – | – | 6.8 | 5.4 | 0.7 | – | 13 | 0.4 | Active | 0.1 | 26.6 | 10.7 | 62.6 | – | – | – | –
CCC(=O)Nc1ccc(S(=O)(=O)Oc2ccccc2C(C)C)cc1 | 11 | 15.4 | 39.6 | Active | 44.4 | 7.4 | 11 | 2.1 | 0.6 | 17 | 0.31 | – | – | – | – | – | – | – | – | –
CCNC(=O)Nc1ccc(S(=O)(=O)Oc2ccccc2I)cc1 | 1.1 | – | – | – | – | 5.3 | 5.6 | 0.14 | – | 42 | 0.12 | Active | 0.3 | 23.4 | 8.7 | 67.6 | – | – | – | –
